For assay [1], the system named is Mus musculus. Put plainly: Anticonvulsant activity in ip dosed DBA/2 mouse assessed as inhibition of auditory stimulation-induced tonic seizures administered 30 mins before auditory stimulation. The assay is classed as functional. The conditions noted are these: DBA/2, ip. In a few lines: (§1)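 DBA/2 mice (8-12 g, 22-25 days old, either sex), groups of 10, given vehicle or drug ip and exposed to auditory stimulation 30 min later. Latency to and incidence of each seizure phase scored. ED50 per seizure phase derived from dose–response curves by Litchfield–Wilcoxon, with 95% confidence limits; at least 32 animals per ED50. Fisher's exact test used for incidence.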

Assay [2] deals with Mus musculus. Description: Anticonvulsant activity in ip dosed DBA/2 mouse assessed as inhibition of auditory stimulation-induced clonic seizures administered 30 mins before auditory stimulation. The assay is classed as functional. The note with it: DBA/2, ip. In a few lines: as §1
Another assay deals with Carbonic anhydrase 9 (Homo sapiens, UniProt Q16790). Put plainly: Inhibition of human recombinant carbonic anhydrase 9 catalytic domain by stopped flow CO2 hydration method.

Regarding `COc1cc2c(cc1OC)C(c1ccc(N)cc1)NCC2` (stereo not drawn), the median effective dose (ED50) (as a rule, the midpoint of the dose-response relation) with Mus musculus [1] is 28.6 µmol/kg; in the assay with Mus musculus [2], 46.6 µmol/kg.
Regarding `COc1cc2c(cc1OC)C(c1ccc([N+](=O)[O-])cc1)NCC2` (stereo not drawn), the median effective dose (ED50) turned out to be 56.1 µmol/kg in the assay with Mus musculus [1] and 101 µmol/kg with Mus musculus [2].
Turning to `COc1cc2c(cc1OC)C(c1ccccc1)NCC2` (stereo not drawn), the ED50 turned out to be 19.3 µmol/kg in the assay on Mus musculus [1] and 44.8 µmol/kg in the assay with Mus musculus [2].
Take `COc1cc2c(cc1OC)C(c1ccc(Br)cc1)N(C(=O)CN1CCCCC1)CC2` (stereo not drawn): the ED50 in the assay with Mus musculus [1] came to 8.17 µmol/kg; with Mus musculus [2] it was 12.7 µmol/kg.
On to `COc1cc2c(cc1OC)C(c1cccc([N+](=O)[O-])c1)N(S(N)(=O)=O)CC2` (stereo not drawn), for which the Ki (in general, the equilibrium dissociation constant of an inhibitor or competing ligand from its target) at Carbonic anhydrase 9 worked out at 6.45 µM. Moreover, the ED50 with Mus musculus [1] and in the assay on Mus musculus [2] was greater than 100 µmol/kg throughout.
Regarding `COc1cc2c(cc1OC)C(c1ccc([N+](=O)[O-])cc1)N(S(N)(=O)=O)CC2` (stereo not drawn), the inhibition constant Ki on Carbonic anhydrase 9 worked out at 0.48 µM. The ED50 in the assay with Mus musculus [1] and with Mus musculus [2] was greater than 100 µmol/kg throughout.
As to `COc1cc2c(cc1OC)C(c1ccc(F)cc1)NCC2` (stereo not drawn), the ED50 came to 26.4 µmol/kg in the assay on Mus musculus [1] and 57.8 µmol/kg in the assay on Mus musculus [2].
Take `COc1cc2c(cc1OC)C(c1ccc(N)cc1)N(S(N)(=O)=O)CC2` (stereo not drawn): the results for the ED50 in the assay with Mus musculus [1] and in the assay with Mus musculus [2] were 3.6 µmol/kg and 17.7 µmol/kg, respectively.
Take `COc1cc2c(cc1OC)C(c1ccc(C)cc1)NCC2` (stereo not drawn): the ED50 was 36.5 µmol/kg in the assay on Mus musculus [1] and 48.6 µmol/kg in the assay on Mus musculus [2].
As for `COc1cc2c(cc1OC)C(c1ccc(C)cc1)N(S(N)(=O)=O)CC2` (stereo not drawn), the Ki on Carbonic anhydrase 9 was determined as 6.75 µM. Also, the median effective dose (ED50) in the assay with Mus musculus [1] turned out to be 51.7 µmol/kg; in the assay with Mus musculus [2], 97.1 µmol/kg.
Take `COc1cc2c(cc1OC)C(c1ccc(Cl)cc1)N(C(C)=O)CC2` (stereo not drawn): the results for the ED50 with Mus musculus [1] and with Mus musculus [2] were 2.39 µmol/kg and 4.18 µmol/kg, respectively.
For `COc1cc2c(cc1OC)C(c1ccc(C#N)cc1)N(S(N)(=O)=O)CC2` (stereo not drawn), the Ki at Carbonic anhydrase 9 stood at 4.98 µM. Also, the median effective dose (ED50) in the assay on Mus musculus [1] and in the assay with Mus musculus [2] was greater than 100 µmol/kg each time.
As for `COc1cc2c(cc1OC)C(c1ccc(F)cc1)N(S(N)(=O)=O)CC2` (stereo not drawn), the ED50 was 41.8 µmol/kg with Mus musculus [1] and greater than 100 µmol/kg in the assay with Mus musculus [2].
For the compound `COc1cc2c(cc1OC)C(c1ccc(Cl)cc1)NCC2` (stereo not drawn), the figures for the 50% effective dose (ED50) with Mus musculus [1] and with Mus musculus [2] were 19.3 µmol/kg and 20.1 µmol/kg, respectively.
In the case of `COc1cc2c(cc1OC)C(c1ccc(Br)cc1)N(S(N)(=O)=O)CC2` (stereo not drawn), the Ki at Carbonic anhydrase 9 was 8.2 µM. Besides, the results for the ED50 with Mus musculus [1] and in the assay with Mus musculus [2] were 67.3 µmol/kg and greater than 100 µmol/kg, respectively.
`COc1cc2c(cc1OC)C(c1ccc(Cl)cc1)N(S(N)(=O)=O)CC2` (stereo not drawn): the Ki on Carbonic anhydrase 9 worked out at 7.54 µM. The ED50 is 7.25 µmol/kg in the assay with Mus musculus [1] and 23.5 µmol/kg in the assay on Mus musculus [2].
As to `COc1cc2c(cc1OC)C(c1ccccc1)N(S(N)(=O)=O)CC2` (stereo not drawn), the median effective dose (ED50) in the assay with Mus musculus [1] was 7.82 µmol/kg; in the assay on Mus musculus [2] it was greater than 100 µmol/kg.
Taken in the same sequence, the figures for `COc1cc2c(cc1OC)C(c1ccc(Br)cc1)NCC2` (stereo not drawn) were 12.5 µmol/kg and 30.6 µmol/kg.
For `CC1(C)O[C@@H]2[C@@H](CO[C@@]3(COS(N)(=O)=O)OC(C)(C)O[C@@H]23)O1` [TOPIRAMATE], the 50% effective dose (ED50) in the assay with Mus musculus [1] is 18 µmol/kg; with Mus musculus [2], 35.7 µmol/kg.
With `COc1cc2c(cc1OC)C(c1cccc(N)c1)N(S(N)(=O)=O)CC2` (stereo not drawn), the inhibitory constant (Ki) at Carbonic anhydrase 9 is 8.13 µM. Further, the figures for the 50% effective dose (ED50) in the assay with Mus musculus [1] and with Mus musculus [2] were 65.8 µmol/kg and greater than 100 µmol/kg, respectively.
On to `COc1cc2c(cc1OC)C(c1cccc([N+](=O)[O-])c1)NCC2` (stereo not drawn), for which the values for the ED50 with Mus musculus [1] and with Mus musculus [2] were 7.2 µmol/kg and 19.3 µmol/kg, respectively.
For the compound `COc1cc2c(cc1OC)C(c1cccc(N)c1)NCC2` (stereo not drawn), the ED50 stood at 18.2 µmol/kg with Mus musculus [1] and 40.4 µmol/kg in the assay with Mus musculus [2].
As for `COc1cc2c(cc1OC)C(c1ccc(C#N)cc1)NCC2` (stereo not drawn), the ED50 in the assay with Mus musculus [1] was 48.6 µmol/kg; in the assay with Mus musculus [2], greater than 100 µmol/kg.

Source of the values: ChEMBL document CHEMBL1136887, “Synthesis and evaluation of pharmacological profile of 1-aryl-6,7-dimethoxy-3,4-dihydroisoquinoline-2(1H)-sulfonamides” (Bioorg Med Chem, 2009).
